Experimental data gathered from unrelated publications.
Each line is one published result; the experiments were not run side by side. ≈ marks a conversion by molar mass, not a printed value.

O=C1C(=Nc2ccc(Cl)cc2)c2ccccc2N1Cc1ccc([N+](=O)[O-])cc1 has an IC50 of 0.58 µM (B16; cell growth or viability; MTT; 48 h).
C[C@@H](O)[C@H]1C(=O)N2C(C(=O)O)=C(SCCN=CN)C[C@H]12 has an MIC of > 64 µg/mL (Acinetobacter baumannii; microbial growth; broth dilution; ATCCBAA1605).
With CC(C)c1cccc(C(C)C)c1N=C1C(=O)N(Cc2ccccc2)c2ccccc21 the IC50 was 6.77 µM (B16; cell growth or viability; MTT; 48 h).
The GI50 of Cc1n[nH]c2ccc3nc(-c4ccc(C(=O)NCCN(C)C)cc4)c4c(c3c12)CCCCC4 is reported as > 10 µM (G-361; cell growth or viability; 72 h).
Oc1cc(O)c2c(c1)O[C@H](c1cc(O)c(O)c(O)c1)[C@@H](O)C2 gave an MBC of 100 µg/mL (≈ 327 µM) (Streptococcus gordonii; microbial killing; broth dilution).
CC[C@H]1OC(=O)[C@H](C)[C@@H](O[C@H]2C[C@@](C)(OC)[C@@H](O)[C@H](C)O2)[C@H](C)[C@@H](O[C@@H]2O[C@H](C)C[C@H](N(C)C)[C@H]2O)[C@](C)(O)C[C@@H](C)CN(C)[C@H](C)[C@@H](O)[C@]1(C)O gave an MIC of 1 µg/mL (≈ 1.34 µM) (Acinetobacter baumannii; microbial growth; broth dilution; ATCC19606).
FC(F)(F)c1cc(OCc2cc(-c3ccccc3)no2)c2ccccc2n1 has an IC50 of 68.2 µM (Z-138; cell growth or viability; MTS; 72 h).
With CN(C)CCNC(=O)c1ccc(-c2nc3ccc4[nH]ncc4c3c3c2CCCC3)c(F)c1 the GI50 was 3.27 µM (G-361; cell growth or viability; 72 h).
The MBC of O=C1OC[C@H]2OC(O)[C@H](O)[C@@H](O)[C@@H]2OC(=O)c2cc(O)c(O)c(O)c2-c2c(O)c(O)c3oc(=O)c4c(c(O)c(O)c5oc(=O)c2c3c54)-c2c1cc(O)c(O)c2O (mixture of isomers) is reported as 400 µg/mL (Streptococcus gordonii; microbial killing; broth dilution).
CCc1ccc(N=C2C(=O)N(Cc3ccccc3)c3ccccc32)cc1 has an IC50 of 0.5 µM (B16; cell growth or viability; MTT; 48 h).
C[C@@H]1O[C@@H](OC[C@H]2O[C@@H](Oc3c(-c4ccc(O)c(O)c4)oc4cc(O)cc(O)c4c3=O)[C@H](O)[C@@H](O)[C@@H]2O)[C@H](O)[C@H](O)[C@H]1O has an MBC of 400 µg/mL (≈ 655 µM) (Streptococcus gordonii; microbial killing; broth dilution).
O=c1cc(OCc2cc(-c3ccccc3)no2)c2ccccc2o1 has an IC50 of > 100 µM (Z-138; cell growth or viability; MTS; 72 h).
O=C(O[C@@H]1O[C@@H]2COC(=O)c3cc(O)c(O)c(O)c3-c3c(cc(O)c(O)c3O)C(=O)O[C@H]([C@H]1O)[C@@H]2O)c1cc(O)c(O)c(O)c1 has an MBC of 800 µg/mL (≈ 1260 µM) (Streptococcus gordonii; microbial killing; broth dilution).
O=C1C(=Nc2ccccc2Br)c2ccccc2N1Cc1ccccc1 gave an IC50 of 0.5 µM (B16; cell growth or viability; MTT; 48 h).
CN(C)[C@@H]1C(O)=C(C(N)=O)C(=O)[C@@]2(O)C(O)=C3C(=O)c4c(O)cccc4[C@@](C)(O)[C@H]3C[C@@H]12 gave an MIC of 4 µg/mL (≈ 9 µM) (Acinetobacter baumannii; microbial growth; broth dilution; ATCC19606).
Cc1cccc(N=C2C(=O)N(Cc3ccc(Br)cc3)c3ccccc32)c1 gave an IC50 of 6.87 µM (B16; cell growth or viability; MTT; 48 h).
With CCCCCCC#Cc1cncc(-c2nnc(SCc3ccc(Cl)cc3)n2CCCN)c1 the MIC was 16 µg/mL (≈ 34.2 µM) (Acinetobacter baumannii; microbial growth; broth dilution; ATCC17978).
The MBC of O=C1O[C@H]2[C@@H]3OC(=O)c4cc(O)c(O)c(O)c4-c4c(O)c(O)c5oc(=O)c6c(c(O)c(O)c7oc(=O)c4c5c76)-c4c(cc(O)c(O)c4O)C(=O)OC[C@H]3OC(O)[C@@H]2OC(=O)c2cc(O)c(O)c(O)c2-c2c1cc(O)c(O)c2O (mixture of isomers) is reported as 400 µg/mL (Streptococcus gordonii; microbial killing; broth dilution).
For CO/N=C(\C(=O)N[C@@H]1C(=O)N2C(C(=O)O)=CCS[C@H]12)c1csc(N)n1, the MIC was > 64 µg/mL (Acinetobacter baumannii; microbial growth; broth dilution; ATCCBAA1605).
For Cc1cccc(N=C2C(=O)N(Cc3ccccc3)c3ccccc32)c1, the IC50 was 1.07 µM (B16; cell growth or viability; MTT; 48 h).
For CC1(C)S[C@@H]2[C@H](NC(=O)[C@H](N)c3ccc(O)cc3)C(=O)N2[C@H]1C(=O)O, the MIC was > 64 µg/mL (Acinetobacter baumannii; microbial growth; broth dilution; ATCC19606).
With CC(C)c1cccc(C(C)C)c1N=C1C(=O)N(Cc2cccc(Cl)c2)c2ccccc21 the IC50 was 40.9 µM (B16; cell growth or viability; MTT; 48 h).
CC(C)(C)c1cc(NC(=O)Nc2ccc(-c3cn4c(n3)sc3cc(OCCN5CCOCC5)ccc34)cc2)no1 has a GI50 of > 10 µM (G-361; cell growth or viability; 72 h).
C[C@H]1[C@H](NC(=O)/C(=N\OC(C)(C)C(=O)O)c2csc(N)n2)C(=O)N1S(=O)(=O)O gave an MIC of > 64 µg/mL (Acinetobacter baumannii; microbial growth; broth dilution; ATCCBAA1605).
With O=c1oc2c(O)c(O)cc3c(=O)oc4c(O)c(O)cc1c4c23 the MBC was 400 µg/mL (≈ 1320 µM) (Streptococcus gordonii; microbial killing; broth dilution).
COc1cc(N=C2C(=O)Nc3ccccc32)cc(OC)c1 gave an IC50 of 3.02 µM (B16; cell growth or viability; MTT; 48 h).
